Assay results reported in ChEMBL document CHEMBL5661979, “Pharmacological inhibition of BMK1 suppresses tumor growth through promyelocytic leukemia protein” (Cancer Cell, 2010).

Assays:
[1] = biological target: Cyclin-dependent kinase 13 (Homo sapiens, UniProt Q14004); experiment: Inhibition of CHED in human HeLa cells lysate at 50 uM pre incubated for 15 mins followed by ADP acyl phosphate probe addition and measured after 10 mins by LC-MS/MS analysis relative to control; type: subcellular; conditions: time 25.0 min
Summary of the method: (§1)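 KiNativ profiling in HeLa lysate (5 mg/mL total protein). Lysate incubated 15 min with inhibitor at 50, 10, 2, 0.8 or 0 μM. ATP or ADP acylphosphate probe then added (5 μM final) and reacted 10 min. Reaction stopped with urea and analysed by targeted MS, using up to four fragment ions per kinase peptide-probe conjugate. % inhibition taken against untreated lysate. Run in duplicate.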

[2] = biological target: T1, Phosphatidylinositol 5-phosphate 4-kinase type-2 gamma (Homo sapiens) (UniProt Q8TBX8); experiment: Inhibition of PIP5K2C LIP1 site in human HeLa cells lysate at 10 uM pre incubated for 15 mins followed by ATP acyl phosphate probe addition and measured after 10 mins by LC-MS/MS analysis relative to control; type: subcellular; conditions: time 25.0 min
T1 sequence (whole entry): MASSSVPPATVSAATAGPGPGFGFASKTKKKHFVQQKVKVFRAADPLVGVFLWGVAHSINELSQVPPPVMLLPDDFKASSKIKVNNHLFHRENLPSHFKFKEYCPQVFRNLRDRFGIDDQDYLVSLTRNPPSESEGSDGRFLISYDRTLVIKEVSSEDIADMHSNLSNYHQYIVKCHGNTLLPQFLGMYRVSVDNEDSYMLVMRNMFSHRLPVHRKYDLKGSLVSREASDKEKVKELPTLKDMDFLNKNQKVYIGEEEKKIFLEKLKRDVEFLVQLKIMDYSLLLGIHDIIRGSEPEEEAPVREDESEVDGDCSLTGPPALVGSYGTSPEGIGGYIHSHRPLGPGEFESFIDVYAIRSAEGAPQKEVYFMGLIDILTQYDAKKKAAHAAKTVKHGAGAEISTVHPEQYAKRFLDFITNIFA

[3] = biological target: Cyclin-dependent kinase 9 (Homo sapiens, UniProt P50750); experiment: Inhibition of CDK9 in human HeLa cells lysate at 2 uM pre incubated for 15 mins followed by ADP acyl phosphate probe addition and measured after 10 mins by LC-MS/MS analysis relative to control; type: subcellular; conditions: time 25.0 min; summary of the method: as §1
[4] = Toxicity in C57Bl/6 mouse assessed as effect on total protein level at 50 mg/kg, ip for 14 days (reference value: 5.8 g/dl); type: organism-based; conditions: in vivo, 336 h, time 14 day
[5] = biological target: Phosphatidylinositol 4-kinase alpha (Homo sapiens, UniProt P42356); experiment: Inhibition of PIK4CA in human HeLa cells lysate pre incubated for 15 mins followed by ATP acyl phosphate probe addition and measured after 10 mins by LC-MS/MS analysis; type: subcellular
[6] = biological target: Calcium/calmodulin-dependent protein kinase kinase 1 (Homo sapiens, UniProt Q8N5S9); experiment: Inhibition of CAMKK1 in human HeLa cells lysate at 2 uM pre incubated for 15 mins followed by ADP acyl phosphate probe addition and measured after 10 mins by LC-MS/MS analysis relative to control; type: subcellular; conditions: time 25.0 min; summary of the method: as §1
[7] = biological target: T2, Dual specificity mitogen-activated protein kinase kinase 5 (Homo sapiens) (UniProt Q13163); experiment: Inhibition of MAP2K5 in human HeLa cells lysate at 10 uM pre incubated for 15 mins followed by ADP acyl phosphate probe addition and measured after 10 mins by LC-MS/MS analysis relative to control; type: subcellular; conditions: time 25.0 min
T2 sequence (whole entry): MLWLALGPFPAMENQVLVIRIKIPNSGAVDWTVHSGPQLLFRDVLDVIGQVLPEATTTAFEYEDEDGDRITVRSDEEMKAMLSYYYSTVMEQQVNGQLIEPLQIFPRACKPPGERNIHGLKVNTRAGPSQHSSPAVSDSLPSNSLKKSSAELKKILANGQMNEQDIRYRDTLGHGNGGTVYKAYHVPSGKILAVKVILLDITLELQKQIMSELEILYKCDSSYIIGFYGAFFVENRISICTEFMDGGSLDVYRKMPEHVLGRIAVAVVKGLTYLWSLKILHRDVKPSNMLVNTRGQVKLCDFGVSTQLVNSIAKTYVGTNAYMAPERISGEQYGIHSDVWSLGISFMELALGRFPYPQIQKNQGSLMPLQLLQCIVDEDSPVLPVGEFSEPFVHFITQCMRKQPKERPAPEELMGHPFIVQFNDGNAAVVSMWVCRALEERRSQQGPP

[8] = biological target: T3, EKC/KEOPS complex subunit TP53RK (Homo sapiens) (UniProt Q96S44); experiment: Inhibition of PRPK in human HeLa cells lysate at 10 uM pre incubated for 15 mins followed by ADP acyl phosphate probe addition and measured after 10 mins by LC-MS/MS analysis relative to control; type: subcellular; conditions: time 25.0 min
T3 sequence (whole entry): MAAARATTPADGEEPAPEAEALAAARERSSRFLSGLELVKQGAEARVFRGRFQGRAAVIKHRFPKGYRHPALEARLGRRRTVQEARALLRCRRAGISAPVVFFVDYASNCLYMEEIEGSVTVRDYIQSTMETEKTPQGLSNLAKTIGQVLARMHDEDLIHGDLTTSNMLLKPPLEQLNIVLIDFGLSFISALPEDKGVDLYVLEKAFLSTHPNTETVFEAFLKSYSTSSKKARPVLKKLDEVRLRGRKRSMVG

[9] = biological target: Calcium/calmodulin-dependent protein kinase type II subunit gamma (Homo sapiens, UniProt Q13555); experiment: Inhibition of CAMK2g in human HeLa cells lysate at 50 uM pre incubated for 15 mins followed by ADP acyl phosphate probe addition and measured after 10 mins by LC-MS/MS analysis relative to control; type: subcellular; conditions: time 25.0 min
Summary of the method: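 KiNativ-type profiling in HeLa lysate (5 mg/mL total protein). Lysate preincubated 15 min with inhibitor at 50, 10, 2, 0.8 or 0 μM, then ATP or ADP acylphosphate probe added (5 μM final) for 10 min. Reaction stopped with urea and analysed by targeted MS, using up to four fragment ions per kinase peptide-probe conjugate. % inhibition calculated against untreated lysate. Duplicate reactions.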

[10] = biological target: Serine/threonine-protein kinase tousled-like 2 (Homo sapiens, UniProt Q86UE8); experiment: Inhibition of TLK2 in human HeLa cells lysate at 2 uM pre incubated for 15 mins followed by ADP acyl phosphate probe addition and measured after 10 mins by LC-MS/MS analysis relative to control; type: subcellular; conditions: time 25.0 min
[11] = Inhibition of KHS1/2 in human HeLa cells lysate pre incubated for 15 mins followed by ATP acyl phosphate probe addition and measured after 10 mins by LC-MS/MS analysis; type: subcellular
[12] = biological target: Microtubule-associated serine/threonine-protein kinase 3 (Homo sapiens, UniProt O60307); experiment: Inhibition of MAST3 in human HeLa cells lysate at 50 uM pre incubated for 15 mins followed by ATP acyl phosphate probe addition and measured after 10 mins by LC-MS/MS analysis relative to control; type: subcellular; conditions: time 25.0 min
[13] = Inhibition of SRPK1/2 in human HeLa cells lysate at 50 uM pre incubated for 15 mins followed by ADP acyl phosphate probe addition and measured after 10 mins by LC-MS/MS analysis relative to control; conditions: 25 min, condition cancer

Sequence of Calcium/calmodulin-dependent protein kinase kinase 1 (Q8N5S9 whole entry, looked up): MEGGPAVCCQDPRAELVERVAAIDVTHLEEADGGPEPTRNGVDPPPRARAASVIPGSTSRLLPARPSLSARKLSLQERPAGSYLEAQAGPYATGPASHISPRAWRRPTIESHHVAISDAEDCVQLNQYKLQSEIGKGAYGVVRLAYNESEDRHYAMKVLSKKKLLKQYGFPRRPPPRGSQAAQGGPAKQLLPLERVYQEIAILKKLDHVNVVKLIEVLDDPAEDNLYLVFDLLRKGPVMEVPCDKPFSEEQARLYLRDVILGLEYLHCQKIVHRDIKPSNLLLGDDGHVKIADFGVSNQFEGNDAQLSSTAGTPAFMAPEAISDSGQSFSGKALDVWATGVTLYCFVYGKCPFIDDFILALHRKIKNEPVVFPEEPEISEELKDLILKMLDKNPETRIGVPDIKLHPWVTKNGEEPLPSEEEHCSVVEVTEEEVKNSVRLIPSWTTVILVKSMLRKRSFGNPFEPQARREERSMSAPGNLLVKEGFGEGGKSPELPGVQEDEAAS
Sequence of Phosphatidylinositol 4-kinase alpha (P42356 whole entry): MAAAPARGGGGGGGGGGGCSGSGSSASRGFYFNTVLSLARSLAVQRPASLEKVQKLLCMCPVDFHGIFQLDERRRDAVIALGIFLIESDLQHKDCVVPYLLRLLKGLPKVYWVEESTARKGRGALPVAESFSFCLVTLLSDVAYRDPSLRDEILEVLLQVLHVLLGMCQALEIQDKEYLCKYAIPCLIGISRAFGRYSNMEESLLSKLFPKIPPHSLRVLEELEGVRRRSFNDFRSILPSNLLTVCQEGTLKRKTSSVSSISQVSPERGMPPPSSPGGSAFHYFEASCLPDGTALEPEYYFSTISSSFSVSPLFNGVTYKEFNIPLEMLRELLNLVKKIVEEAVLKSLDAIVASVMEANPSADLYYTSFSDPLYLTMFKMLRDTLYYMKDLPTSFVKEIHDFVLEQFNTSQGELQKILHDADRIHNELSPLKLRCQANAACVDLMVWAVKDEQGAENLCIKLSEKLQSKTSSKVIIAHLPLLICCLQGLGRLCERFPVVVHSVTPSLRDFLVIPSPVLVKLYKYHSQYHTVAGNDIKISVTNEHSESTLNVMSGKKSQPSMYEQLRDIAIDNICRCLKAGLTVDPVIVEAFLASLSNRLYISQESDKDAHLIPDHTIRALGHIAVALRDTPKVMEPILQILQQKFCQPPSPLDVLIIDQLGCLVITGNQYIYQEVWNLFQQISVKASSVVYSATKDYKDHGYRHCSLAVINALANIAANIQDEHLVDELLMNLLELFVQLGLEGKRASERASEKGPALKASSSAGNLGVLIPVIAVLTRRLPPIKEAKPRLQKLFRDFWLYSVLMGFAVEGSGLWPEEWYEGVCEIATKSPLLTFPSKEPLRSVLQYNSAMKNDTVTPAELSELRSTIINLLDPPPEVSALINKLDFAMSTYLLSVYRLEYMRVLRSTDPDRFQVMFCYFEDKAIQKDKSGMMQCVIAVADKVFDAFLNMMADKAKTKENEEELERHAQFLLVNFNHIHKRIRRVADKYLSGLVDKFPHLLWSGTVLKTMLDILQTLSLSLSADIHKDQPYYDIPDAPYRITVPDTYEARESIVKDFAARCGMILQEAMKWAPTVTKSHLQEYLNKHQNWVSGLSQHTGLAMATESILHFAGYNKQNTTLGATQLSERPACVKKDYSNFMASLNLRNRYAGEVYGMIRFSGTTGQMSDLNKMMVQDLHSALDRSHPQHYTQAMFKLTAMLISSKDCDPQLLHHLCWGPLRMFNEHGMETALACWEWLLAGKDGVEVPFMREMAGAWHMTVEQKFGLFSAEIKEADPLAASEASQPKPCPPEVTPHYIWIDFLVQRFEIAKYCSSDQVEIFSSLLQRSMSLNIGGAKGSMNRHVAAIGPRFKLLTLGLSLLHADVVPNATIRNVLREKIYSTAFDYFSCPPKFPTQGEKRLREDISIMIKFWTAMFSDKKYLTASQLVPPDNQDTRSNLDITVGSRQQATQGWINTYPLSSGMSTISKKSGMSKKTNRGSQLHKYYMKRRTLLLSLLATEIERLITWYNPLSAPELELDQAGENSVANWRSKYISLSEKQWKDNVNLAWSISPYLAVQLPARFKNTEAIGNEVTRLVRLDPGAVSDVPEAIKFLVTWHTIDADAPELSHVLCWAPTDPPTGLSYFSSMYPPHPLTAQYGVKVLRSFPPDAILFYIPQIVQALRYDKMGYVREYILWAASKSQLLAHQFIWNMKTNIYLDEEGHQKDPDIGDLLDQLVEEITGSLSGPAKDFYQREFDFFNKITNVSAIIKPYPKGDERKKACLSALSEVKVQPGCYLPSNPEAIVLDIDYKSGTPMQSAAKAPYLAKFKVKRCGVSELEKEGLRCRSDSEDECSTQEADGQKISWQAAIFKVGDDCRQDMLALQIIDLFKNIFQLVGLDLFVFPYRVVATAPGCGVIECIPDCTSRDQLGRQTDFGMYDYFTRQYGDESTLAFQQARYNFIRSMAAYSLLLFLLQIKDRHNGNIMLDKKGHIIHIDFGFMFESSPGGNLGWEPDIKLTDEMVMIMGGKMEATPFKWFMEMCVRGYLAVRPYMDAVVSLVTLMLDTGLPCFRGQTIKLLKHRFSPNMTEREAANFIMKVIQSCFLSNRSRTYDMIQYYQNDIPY
Sequence of Serine/threonine-protein kinase tousled-like 2 (Q86UE8 whole entry, looked up): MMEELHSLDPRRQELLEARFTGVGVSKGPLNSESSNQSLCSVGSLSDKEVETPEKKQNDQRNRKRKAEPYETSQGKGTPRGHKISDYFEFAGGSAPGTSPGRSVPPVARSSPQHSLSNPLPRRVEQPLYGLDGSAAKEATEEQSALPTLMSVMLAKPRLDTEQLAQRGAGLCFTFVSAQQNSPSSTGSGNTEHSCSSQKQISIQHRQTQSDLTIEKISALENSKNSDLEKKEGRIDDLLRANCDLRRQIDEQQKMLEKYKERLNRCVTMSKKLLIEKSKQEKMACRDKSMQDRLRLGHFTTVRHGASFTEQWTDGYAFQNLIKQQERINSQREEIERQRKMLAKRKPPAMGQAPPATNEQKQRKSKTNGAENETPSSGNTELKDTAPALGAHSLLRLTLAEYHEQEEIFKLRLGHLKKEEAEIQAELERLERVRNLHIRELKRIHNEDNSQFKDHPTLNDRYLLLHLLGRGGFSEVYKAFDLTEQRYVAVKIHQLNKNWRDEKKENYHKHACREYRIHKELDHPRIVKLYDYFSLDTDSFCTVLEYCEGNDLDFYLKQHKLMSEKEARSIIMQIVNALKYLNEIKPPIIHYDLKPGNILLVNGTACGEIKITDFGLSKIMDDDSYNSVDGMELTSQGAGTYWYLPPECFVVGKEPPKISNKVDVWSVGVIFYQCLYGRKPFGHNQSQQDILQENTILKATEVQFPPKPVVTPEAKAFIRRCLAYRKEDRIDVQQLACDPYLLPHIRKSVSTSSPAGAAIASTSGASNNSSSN
Sequence of Microtubule-associated serine/threonine-protein kinase 3 (O60307 whole entry): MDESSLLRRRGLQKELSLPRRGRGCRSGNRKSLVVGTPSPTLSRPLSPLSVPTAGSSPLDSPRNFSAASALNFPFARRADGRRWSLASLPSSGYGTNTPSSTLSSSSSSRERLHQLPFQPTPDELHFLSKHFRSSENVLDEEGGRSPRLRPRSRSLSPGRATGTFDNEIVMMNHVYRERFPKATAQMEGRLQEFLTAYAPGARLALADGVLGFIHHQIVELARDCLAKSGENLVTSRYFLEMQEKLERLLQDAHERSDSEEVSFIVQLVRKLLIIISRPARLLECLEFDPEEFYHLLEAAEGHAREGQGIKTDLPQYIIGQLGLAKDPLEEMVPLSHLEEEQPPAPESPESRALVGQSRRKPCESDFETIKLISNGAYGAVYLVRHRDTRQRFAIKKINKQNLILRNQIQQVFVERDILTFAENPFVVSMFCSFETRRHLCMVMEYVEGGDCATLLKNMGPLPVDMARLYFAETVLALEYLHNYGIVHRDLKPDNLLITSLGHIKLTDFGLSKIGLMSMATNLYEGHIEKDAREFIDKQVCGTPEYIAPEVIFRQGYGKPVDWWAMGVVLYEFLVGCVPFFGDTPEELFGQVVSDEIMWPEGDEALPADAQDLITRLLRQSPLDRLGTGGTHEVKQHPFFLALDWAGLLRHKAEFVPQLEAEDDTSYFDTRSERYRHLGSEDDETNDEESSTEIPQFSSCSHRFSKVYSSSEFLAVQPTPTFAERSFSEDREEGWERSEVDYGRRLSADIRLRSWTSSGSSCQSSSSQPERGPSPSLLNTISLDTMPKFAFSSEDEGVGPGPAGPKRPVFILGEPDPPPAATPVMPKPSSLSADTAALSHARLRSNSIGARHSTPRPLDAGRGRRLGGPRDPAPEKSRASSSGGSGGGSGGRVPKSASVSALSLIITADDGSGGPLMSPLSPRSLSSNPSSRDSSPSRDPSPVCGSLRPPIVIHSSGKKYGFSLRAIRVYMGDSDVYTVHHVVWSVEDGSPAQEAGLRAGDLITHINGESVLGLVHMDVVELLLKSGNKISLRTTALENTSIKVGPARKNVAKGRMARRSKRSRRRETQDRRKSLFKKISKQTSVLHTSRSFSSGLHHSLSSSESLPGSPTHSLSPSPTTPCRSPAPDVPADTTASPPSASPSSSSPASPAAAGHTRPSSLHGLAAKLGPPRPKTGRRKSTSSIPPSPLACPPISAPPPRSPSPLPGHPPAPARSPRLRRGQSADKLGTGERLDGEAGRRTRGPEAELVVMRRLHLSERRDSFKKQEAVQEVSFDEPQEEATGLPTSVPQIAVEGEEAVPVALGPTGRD
Sequence of Cyclin-dependent kinase 9 (P50750 whole entry): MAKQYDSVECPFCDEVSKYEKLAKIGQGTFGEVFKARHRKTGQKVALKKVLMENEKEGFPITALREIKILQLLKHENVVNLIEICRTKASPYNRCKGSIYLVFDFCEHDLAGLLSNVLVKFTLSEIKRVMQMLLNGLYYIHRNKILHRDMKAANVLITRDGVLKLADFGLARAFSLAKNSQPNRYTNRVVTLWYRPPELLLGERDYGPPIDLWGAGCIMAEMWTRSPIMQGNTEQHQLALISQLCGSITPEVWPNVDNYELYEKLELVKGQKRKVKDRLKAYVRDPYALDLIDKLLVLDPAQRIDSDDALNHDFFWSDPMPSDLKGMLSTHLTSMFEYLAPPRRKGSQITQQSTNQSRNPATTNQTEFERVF

For `CCOc1cc(N2CCC(O)CC2)ccc1Nc1ncc2c(n1)N(C)c1ccccc1C(=O)N2C`, the inhibition [1] was 12%, the inhibition [2] was -1.3% and the inhibition [3] was 0.8%. The Activity [4] was 5.8 g/dL, the IC50 [5] was 36 µM and the inhibition [6] was -5.2%. For the same compound, the inhibition [7] was -9.9%, the inhibition [8] was 13.5% and the inhibition [9] was 14.1%. The inhibition [10] was 7.3%, the IC50 [11] was greater than 50 µM and the inhibition [12] was -5.8%. It also gave an inhibition at 50 µM [13] of -53.5%.
